Source: ChEMBL document CHEMBL5678802, “Small-molecule p21-activated kinase inhibitor PF-3758309 is a potent inhibitor of oncogenic signaling and tumor growth” (Proc Natl Acad Sci U S A, 2010)
The source made the active and inactive calls. No cut-off for these calls is given here.

Legend:
[1] = test system: NCI-H1395; test: Antiproliferative activity against human NCI-H1395 cells assessed as inhibition of cell proliferation incubated for 3 days by CellTiter-Glo Luminescent Cell Viability Assay; format: functional, cell-based; conditions: NCI-H1395, 72 h
Summary of the method: (§1)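 Cancer cell lines seeded in 384-well plates on day 1; compound added on day 2 and left for 3 days. On day 5 all medium was aspirated, and viable cells were quantified by CellTiter-Glo luminescence, which measures cellular ATP. Dose-dependent effects on proliferation were determined.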

[2] = test system: NCI-H1975; test: Antiproliferative activity against human NCI-H1975 cells assessed as inhibition of cell proliferation incubated for 3 days by CellTiter-Glo Luminescent Cell Viability Assay; format: functional, cell-based; conditions: NCI-H1975, 72 h
Summary of the method: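 Cancer cell lines seeded in 384-well plates on day 1; compound added on day 2 and incubated 3 days. On day 5 media aspirated and viable cells quantified by ATP content using CellTiter-Glo luminescence; dose-dependent proliferation effects determined.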

[3] = test system: NCI-H1573; test: Antiproliferative activity against human NCI-H1573 cells assessed as inhibition of cell proliferation incubated for 3 days by CellTiter-Glo Luminescent Cell Viability Assay; format: functional, cell-based; conditions: NCI-H1573, 72 h; summary of the method: as §1
[4] = test system: CAPAN-1; test: Antiproliferative activity against human CAPAN-1 cells assessed as inhibition of cell proliferation incubated for 3 days by CellTiter-Glo Luminescent Cell Viability Assay; format: functional, cell-based; conditions: CAPAN-1, 72 h; summary of the method: as §1
[5] = test system: MDA-MB-415; test: Antiproliferative activity against human MDA-MB-415 cells assessed as inhibition of cell proliferation incubated for 3 days by CellTiter-Glo Luminescent Cell Viability Assay; format: functional, cell-based; conditions: MDA-MB-415, 72 h; summary of the method: as §1
[6] = biological target: Tyrosine-protein kinase Fyn (Homo sapiens, UniProt P06241); test: Inhibition of human FYN in presence of ATP relative to control; conditions: concentration not given here
Sequence of Tyrosine-protein kinase Fyn (P06241 2-537 limits assumed): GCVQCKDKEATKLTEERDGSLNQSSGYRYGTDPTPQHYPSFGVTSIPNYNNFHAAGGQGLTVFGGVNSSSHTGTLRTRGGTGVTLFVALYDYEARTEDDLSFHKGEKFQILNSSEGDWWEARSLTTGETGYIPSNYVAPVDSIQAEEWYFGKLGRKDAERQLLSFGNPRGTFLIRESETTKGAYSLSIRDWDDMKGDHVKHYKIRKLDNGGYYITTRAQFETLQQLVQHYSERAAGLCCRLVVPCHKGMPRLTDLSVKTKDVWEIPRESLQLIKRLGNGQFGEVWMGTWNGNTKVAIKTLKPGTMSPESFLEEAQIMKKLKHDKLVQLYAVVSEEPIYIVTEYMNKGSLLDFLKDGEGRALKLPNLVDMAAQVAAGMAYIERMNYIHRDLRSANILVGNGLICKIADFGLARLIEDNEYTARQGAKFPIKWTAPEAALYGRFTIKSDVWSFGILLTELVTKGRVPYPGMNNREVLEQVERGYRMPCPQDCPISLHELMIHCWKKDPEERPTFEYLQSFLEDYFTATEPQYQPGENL

[7] = biological target: Serine/threonine-protein kinase D2 (Homo sapiens) (UniProt Q9BZL6); test: Inhibition of human PKD2 (PRKD2) in presence of ATP relative to control; conditions: concentration not given here
Sequence of Serine/threonine-protein kinase D2 (Homo sapiens) (Q9BZL6 whole entry): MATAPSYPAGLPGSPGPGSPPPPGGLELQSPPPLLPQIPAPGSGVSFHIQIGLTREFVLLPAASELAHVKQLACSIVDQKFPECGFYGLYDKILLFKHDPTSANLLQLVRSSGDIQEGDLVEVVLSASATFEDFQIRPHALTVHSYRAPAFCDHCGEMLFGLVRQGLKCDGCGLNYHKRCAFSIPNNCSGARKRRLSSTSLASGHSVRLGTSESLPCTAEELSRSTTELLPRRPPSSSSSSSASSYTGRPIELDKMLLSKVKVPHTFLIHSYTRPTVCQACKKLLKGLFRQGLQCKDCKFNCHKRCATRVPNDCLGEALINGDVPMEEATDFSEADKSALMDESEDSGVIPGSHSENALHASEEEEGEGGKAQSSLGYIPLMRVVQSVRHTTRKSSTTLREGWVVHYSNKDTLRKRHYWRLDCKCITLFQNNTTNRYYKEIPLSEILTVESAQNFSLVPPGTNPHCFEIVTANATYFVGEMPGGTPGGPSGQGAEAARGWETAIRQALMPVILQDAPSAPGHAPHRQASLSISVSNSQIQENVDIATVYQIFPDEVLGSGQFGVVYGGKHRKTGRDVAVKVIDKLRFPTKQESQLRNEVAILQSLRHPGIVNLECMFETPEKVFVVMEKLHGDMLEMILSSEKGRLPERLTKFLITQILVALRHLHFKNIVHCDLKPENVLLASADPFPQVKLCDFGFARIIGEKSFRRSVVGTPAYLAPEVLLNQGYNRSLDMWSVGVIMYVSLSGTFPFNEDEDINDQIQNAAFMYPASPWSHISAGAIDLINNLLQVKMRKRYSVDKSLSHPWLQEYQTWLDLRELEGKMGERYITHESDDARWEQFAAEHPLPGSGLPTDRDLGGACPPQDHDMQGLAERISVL

[8] = biological target: RAC-gamma serine/threonine-protein kinase (Homo sapiens, UniProt Q9Y243); test: Inhibition of human AKT3 in presence of ATP relative to control; conditions: concentration not given here
Sequence of RAC-gamma serine/threonine-protein kinase (Q9Y243 whole entry): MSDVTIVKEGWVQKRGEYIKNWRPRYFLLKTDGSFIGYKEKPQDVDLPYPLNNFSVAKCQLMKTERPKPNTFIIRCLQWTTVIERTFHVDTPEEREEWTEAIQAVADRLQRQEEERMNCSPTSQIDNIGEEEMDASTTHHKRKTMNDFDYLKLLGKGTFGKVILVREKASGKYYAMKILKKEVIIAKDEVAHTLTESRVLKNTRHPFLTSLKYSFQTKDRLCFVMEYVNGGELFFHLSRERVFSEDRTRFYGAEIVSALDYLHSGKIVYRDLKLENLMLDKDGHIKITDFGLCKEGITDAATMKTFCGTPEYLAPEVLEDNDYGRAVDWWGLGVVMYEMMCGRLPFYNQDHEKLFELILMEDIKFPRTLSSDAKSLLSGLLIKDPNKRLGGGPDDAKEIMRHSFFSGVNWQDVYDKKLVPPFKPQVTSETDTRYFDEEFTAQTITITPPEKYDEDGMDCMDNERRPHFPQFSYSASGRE

[9] = biological target: Serine/threonine-protein kinase Chk2 (Homo sapiens, UniProt O96017); test: Inhibition of human CHK2 assessed as inhibition constant in presence of ATP
Sequence of Serine/threonine-protein kinase Chk2 (O96017 whole entry): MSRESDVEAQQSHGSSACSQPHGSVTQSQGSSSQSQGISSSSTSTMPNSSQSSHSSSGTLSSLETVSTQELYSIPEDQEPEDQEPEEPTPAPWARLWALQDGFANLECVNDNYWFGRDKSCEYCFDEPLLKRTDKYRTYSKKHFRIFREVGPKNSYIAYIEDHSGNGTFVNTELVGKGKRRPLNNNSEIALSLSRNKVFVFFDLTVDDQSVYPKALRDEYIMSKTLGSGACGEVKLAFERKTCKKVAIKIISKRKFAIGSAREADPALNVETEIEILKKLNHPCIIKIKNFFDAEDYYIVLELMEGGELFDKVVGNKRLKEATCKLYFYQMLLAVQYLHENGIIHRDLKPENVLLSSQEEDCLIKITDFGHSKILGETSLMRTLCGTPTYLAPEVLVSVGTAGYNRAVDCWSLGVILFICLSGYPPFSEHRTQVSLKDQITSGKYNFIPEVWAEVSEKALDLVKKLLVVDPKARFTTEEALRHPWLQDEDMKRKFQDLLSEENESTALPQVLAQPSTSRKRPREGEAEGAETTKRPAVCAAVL

[10] = biological target: T1, cGMP-dependent protein kinase 1 (Homo sapiens, UniProt Q13976); test: Inhibition of human PRKG1 assessed as inhibition constant in presence of ATP
T1 sequence (Q13976 whole entry): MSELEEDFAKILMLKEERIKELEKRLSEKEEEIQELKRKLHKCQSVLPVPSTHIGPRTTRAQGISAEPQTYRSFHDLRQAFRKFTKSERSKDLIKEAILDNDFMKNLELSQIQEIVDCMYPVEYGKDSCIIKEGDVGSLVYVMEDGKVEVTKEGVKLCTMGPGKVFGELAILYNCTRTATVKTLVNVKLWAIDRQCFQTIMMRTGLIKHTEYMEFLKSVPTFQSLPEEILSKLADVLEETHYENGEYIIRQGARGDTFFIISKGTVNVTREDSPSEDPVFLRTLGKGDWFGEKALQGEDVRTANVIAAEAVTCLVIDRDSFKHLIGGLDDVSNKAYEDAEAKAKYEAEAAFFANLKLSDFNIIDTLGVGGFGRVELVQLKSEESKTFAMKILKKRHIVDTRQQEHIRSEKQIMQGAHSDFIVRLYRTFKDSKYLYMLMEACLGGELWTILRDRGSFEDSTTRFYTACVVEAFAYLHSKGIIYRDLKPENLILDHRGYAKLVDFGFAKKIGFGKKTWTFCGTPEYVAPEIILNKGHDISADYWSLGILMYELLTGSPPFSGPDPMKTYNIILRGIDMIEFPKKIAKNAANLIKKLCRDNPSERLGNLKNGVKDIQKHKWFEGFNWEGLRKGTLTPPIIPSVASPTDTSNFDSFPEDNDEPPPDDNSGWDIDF

[11] = biological target: T2, Receptor-type tyrosine-protein kinase FLT3 (Homo sapiens, UniProt P36888); test: Inhibition of human FLT3 in presence of ATP
T2 sequence (P36888 whole entry): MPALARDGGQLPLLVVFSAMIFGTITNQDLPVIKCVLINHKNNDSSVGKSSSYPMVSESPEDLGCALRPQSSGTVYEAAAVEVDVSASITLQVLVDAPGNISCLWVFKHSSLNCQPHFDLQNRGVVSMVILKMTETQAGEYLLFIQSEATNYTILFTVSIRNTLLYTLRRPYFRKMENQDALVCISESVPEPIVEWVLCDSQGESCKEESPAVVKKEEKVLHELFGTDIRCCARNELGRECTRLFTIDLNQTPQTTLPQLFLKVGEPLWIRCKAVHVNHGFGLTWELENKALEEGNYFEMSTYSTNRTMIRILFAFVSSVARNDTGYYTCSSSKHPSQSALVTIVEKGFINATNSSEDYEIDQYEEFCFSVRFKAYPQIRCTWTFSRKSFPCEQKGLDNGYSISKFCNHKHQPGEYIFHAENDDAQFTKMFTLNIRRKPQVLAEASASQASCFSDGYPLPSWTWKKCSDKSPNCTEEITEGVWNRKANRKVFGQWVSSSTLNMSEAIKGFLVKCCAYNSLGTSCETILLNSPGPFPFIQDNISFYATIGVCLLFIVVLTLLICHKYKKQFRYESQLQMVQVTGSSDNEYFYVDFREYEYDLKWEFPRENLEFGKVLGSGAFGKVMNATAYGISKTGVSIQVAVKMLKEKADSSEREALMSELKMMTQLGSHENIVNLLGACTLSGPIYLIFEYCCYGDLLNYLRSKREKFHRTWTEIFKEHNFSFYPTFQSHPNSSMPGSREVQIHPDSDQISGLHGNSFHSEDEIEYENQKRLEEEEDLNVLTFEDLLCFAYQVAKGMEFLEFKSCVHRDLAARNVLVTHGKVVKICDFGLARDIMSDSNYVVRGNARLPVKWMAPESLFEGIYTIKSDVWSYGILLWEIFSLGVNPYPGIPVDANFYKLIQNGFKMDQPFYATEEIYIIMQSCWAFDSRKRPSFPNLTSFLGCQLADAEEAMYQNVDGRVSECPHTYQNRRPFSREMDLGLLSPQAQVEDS

[12] = biological target: Tyrosine-protein kinase Fgr (Homo sapiens, UniProt P09769); test: Inhibition of human FGR in presence of ATP
Sequence of Tyrosine-protein kinase Fgr (P09769 whole entry): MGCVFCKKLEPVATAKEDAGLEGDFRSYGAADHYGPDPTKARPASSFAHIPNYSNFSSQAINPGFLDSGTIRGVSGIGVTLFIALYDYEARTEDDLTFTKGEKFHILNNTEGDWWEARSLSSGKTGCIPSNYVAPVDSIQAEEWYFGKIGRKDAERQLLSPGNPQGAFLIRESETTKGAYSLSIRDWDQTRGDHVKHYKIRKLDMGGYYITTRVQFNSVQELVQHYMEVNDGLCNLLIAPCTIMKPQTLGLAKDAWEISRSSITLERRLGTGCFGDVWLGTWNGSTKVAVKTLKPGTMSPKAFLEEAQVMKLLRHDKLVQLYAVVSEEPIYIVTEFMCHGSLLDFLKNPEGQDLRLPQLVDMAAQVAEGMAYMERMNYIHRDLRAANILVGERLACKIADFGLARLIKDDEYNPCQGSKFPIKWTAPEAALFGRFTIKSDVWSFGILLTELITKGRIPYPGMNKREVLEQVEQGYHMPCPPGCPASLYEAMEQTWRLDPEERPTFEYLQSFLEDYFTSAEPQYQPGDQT

[13] = test system: HCT-116; test: Induction of cell cycle arrest in human HCT-116 cells assessed as accumulation of cells at sub G1 phase at 100 nM measured after 48 hrs by fluorescence activated cell sorter analysis (reference value: 1.84%); format: functional
[14] = test system: HCT-116; test: Induction of apoptosis in human HCT-116 cells at 100 nM measured after 48 hrs by fluorescence activated cell sorter analysis; format: functional, cell-based
[15] = test system: M24met; test: Antitumor activity against human M24met cells xenografted in nude mouse assessed as tumor growth inhibition at 15 mg/kg, po administered once daily for 9 to 18 days relative to control; format: functional; conditions: time 9-18 day, read-out: TGI
[16] = Drug concentration in nude mouse plasma xenografted with human HCT-116 cells at 3.3 mg/kg administered via pump for 9 days by LC-MS/MS analysis; format: ADME, organism-based; conditions: time 9 day

Question: Which results are given for Cc1nc(Nc2n[nH]c3c2CN(C(=O)N[C@H](CN(C)C)c2ccccc2)C3(C)C)c2sccc2n1 [PF-03758309]?
Answer: IC50 [1]: 0.0064 µM; IC50 [2]: 0.017 µM; IC50 [3]: 0.022 µM; IC50 [4]: 1.1 µM; IC50 [5]: 0.036 µM; inhibition [6]: 95%; inhibition [7]: 96%; inhibition [8]: 74%; Ki [9]: 0.003 µM; Ki [10]: 0.015 µM; IC50 [11]: 0.096 µM; IC50 [12]: 0.0234 µM; Activity [13]: 12.43%; Activity [14]: Active; inhibition in vivo at 15 mg/kg [15]: 72%; concentration at 216 h [16]: 37 ng/mL
